The structures appear in SMILES notation. ≈ marks a conversion by molar mass, not a printed value.

The values below come from ChEMBL document CHEMBL1135533, “Synthesis and in vitro studies of novel pyrimidinyl peptidomimetics as potential antimalarial therapeutic agents” (J Med Chem, 2002).

The subject of one assay is Colon cell line. The experiment in a line: In vitro inhibition of cell growth in human colon cell line. Type of assay: functional, cell-based. In a few lines: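 SW620 colon cells grown and tested in RPMI-1640 with 10% FBS. Serially diluted compound was placed in wells, cells were seeded straight onto it, and solvent blanks were included. After 72 h, cells were fixed with cold TCA (10% final) for 1 h at 4 °C, stained 30 min with 0.4% SRB in 1% acetic acid, and bound dye was solubilized in 10 mM Tris base, pH 10.5.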

The next assay has as its system Neuronal cell line. Nature of the assay: In vitro inhibition of cell growth in human neuronal cell line. Type of assay: functional, cell-based.
The test system of assay [1] is Plasmodium falciparum. Nature of the assay: Inhibitory activity against chloroquine-sensitive Plasmodium falciparum D6 (CDC/Sierra Leone I). Type of assay: functional, organism-based. In a few lines: (§1)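 Drug stocks in DMSO, diluted 400-fold into RPMI 1640 with 25 mM Hepes, 32 mM NaHCO3 and 10% Albumax I, then 2-fold serial dilutions (over 11 concentrations). Parasites exposed 48 h at 37 °C under 5% O2/5% CO2/90% N2, then [3H]hypoxanthine added for a further 18 h. Uptake counted by scintillation; IC50 from nonlinear regression logistic dose-response fit.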

The test system of assay [2] is Plasmodium falciparum. Nature of the assay: Inhibitory activity against chloroquine-resistant Plasmodium falciparum W-2 Indochina III. Type of assay: functional, organism-based. In a few lines:
as §1

As to `COC(=O)/C(=C/Cn1c(-c2ccccc2)ncc(NC(=O)OCc2ccccc2)c1=O)COC(=O)c1ccc([N+](=O)[O-])cc1`, the IC50 amounted to 7.6 µg/mL (≈ 12.7 µM) with Colon cell line, 1.75 µg/mL (≈ 2.92 µM) in the assay with Neuronal cell line, 0.024 µg/mL (≈ 0.0401 µM) in the assay with Plasmodium falciparum [1] and 0.024 µg/mL (≈ 0.0401 µM) in the assay with Plasmodium falciparum [2].

As for `COC(=O)/C(=C/[C@H](C)NC(=O)Cn1c(-c2ccccc2)ncc(NC(=O)OCc2ccccc2)c1=O)COC(C)=O`, the IC50 in the assay on Colon cell line was found to be 1.6 µg/mL (≈ 2.84 µM); in the assay on Neuronal cell line, 1.1 µg/mL (≈ 1.96 µM); in the assay on Plasmodium falciparum [1] it was 0.009 µg/mL (≈ 0.016 µM); in the assay on Plasmodium falciparum [2] it was 0.01 µg/mL (≈ 0.0178 µM).

Take `COC(=O)/C(=C/Cn1c(-c2ccccc2)ncc(NC(=O)OCc2ccccc2)c1=O)CO`: the IC50 in the assay on Colon cell line is over 50 µg/mL; in the assay with Neuronal cell line, 0.95 µg/mL (≈ 2.11 µM); in the assay with Plasmodium falciparum [1] it was 0.016 µg/mL (≈ 0.0356 µM); in the assay on Plasmodium falciparum [2], 0.017 µg/mL (≈ 0.0378 µM).

Turning to `COC(=O)/C(=C/Cn1c(-c2ccccc2)ncc(NC(=O)N2CCN(C(C)=O)CC2)c1=O)COC(C)=O`, the concentration for half-maximal inhibition (IC50) is over 50 µg/mL with Colon cell line, 13.8 µg/mL (≈ 27 µM) with Neuronal cell line, 0.017 µg/mL (≈ 0.0332 µM) in the assay on Plasmodium falciparum [1] and 0.018 µg/mL (≈ 0.0352 µM) with Plasmodium falciparum [2].

`COC(=O)/C(=C/Cn1c(-c2ccccc2)ncc(NC(=O)OCc2ccccc2)c1=O)COC(C)=O`: the IC50 is over 50 µg/mL in the assay with Colon cell line, 0.92 µg/mL (≈ 1.87 µM) with Neuronal cell line, 0.017 µg/mL (≈ 0.0346 µM) with Plasmodium falciparum [1] and 0.017 µg/mL (≈ 0.0346 µM) in the assay with Plasmodium falciparum [2].

As for `COC(=O)/C(=C/Cn1c(-c2ccccc2)ncc(NC(=O)OCc2ccccc2)c1=O)COC(=O)c1ccccc1`, the half-inhibitory concentration (IC50) amounted to 13.5 µg/mL (≈ 24.4 µM) in the assay on Colon cell line, 2.6 µg/mL (≈ 4.7 µM) in the assay with Neuronal cell line, 0.027 µg/mL (≈ 0.0488 µM) in the assay with Plasmodium falciparum [1] and 0.028 µg/mL (≈ 0.0506 µM) in the assay with Plasmodium falciparum [2].
